Results from PubChem BioAssay AID651740 (Broad Institute, 2012).
About 1,200 (21%) of roughly 5,600 compounds were called active. Roughly 3% stayed inconclusive and do not appear here. The list is a sample of the results. Values without a mark were called inactive.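 The calls were made as follows: active = mean inhibition above about 95%, with at least 55% of replicates also reaching it (limit read from the data); inconclusive = meets just one of the two conditions; inactive = meets neither condition.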

test: inhibitors of intracellular T. cruzi replication, confirmation, NIH3T3 host cells, beta-gal parasites, cherry-pick, set 2 (AID 651740);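 also: plate controls were neutral control median for no effect and positive control median for full effect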; conditions: T. cruzi beta-gal in NIH3T3, GalScreen luminescence, 90 h; at 2.09 µM; active compounds read high
Summary of the method: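 Material: beta-gal T. cruzi in mouse NIH/3T3 fibroblasts / Medium: DMEM, 2% FBS, 1% PSG / Also added: T. cruzi trypomastigotes, 5000 per well / Compound: single dose, 100 nL pinned DMSO compound / Timing: ≥90 h co-culture with compound, 60 min detection reagent / Technique: GalScreen lysis and luminescent beta-gal signal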

In order of rising inhibition:
1. C[C@H]1CN([C@@H](C)CO)C(=O)CCCn2cc(nn2)CO[C@H]1CN(C)C(=O)c1ccccc1  -12.4%
2. COc1ccc(C#Cc2cnc3c(c2)C(=O)N([C@@H](C)CO)C[C@H](C)[C@@H](CN(C)C(C)=O)O3)cc1  -5.22%
3. C[C@@H]1CN([C@@H](C)CO)S(=O)(=O)c2ccc(C#Cc3ccc(F)cc3)cc2O[C@H]1CN(C)C(=O)c1ccccn1  14.4%
4. CCCC#Cc1ccc2c(c1)O[C@@H](CN(C)C(=O)c1ccccc1F)[C@H](C)CN([C@H](C)CO)S2(=O)=O  19.4%
5. CC(=O)N(C)C[C@@H]1[C@@H](c2ccc(-c3ccccc3F)cc2)[C@@H](CO)N1C(C)=O  26.5%
6. C[C@H]1CN([C@@H](C)CO)C(=O)c2cccc(NS(=O)(=O)c3cn(C)cn3)c2O[C@@H]1CN(C)CC1CCCCC1  29.6%
7. CS(=O)(=O)N1[C@@H](C#N)[C@H](c2ccc(C#CC3CCCCC3)cc2)[C@@H]1CO  35.7%
8. O=C(CN1CCOCC1)N1CCCCN2[C@@H](CO)[C@H](c3ccc(-c4ccccc4)cc3)[C@@H]2C1  36.1%
9. O=C(Nc1ccc(Cl)cc1)N[C@@H]1CC[C@@H](CCNC(=O)c2ccccc2F)O[C@H]1CO  36.4%
10. O=C(Nc1ccccc1)N1CCCCN2[C@H](CO)[C@@H](c3ccc(C#Cc4ccccn4)cc3)[C@H]2C1  39.3%
11. Cc1noc(C)c1S(=O)(=O)Nc1ccc2c(c1)C(=O)N([C@@H](C)CO)C[C@H](C)[C@@H](CN(C)C(=O)Nc1cccc3ccccc13)OCCCC[C@H](C)O2  42.4%
12. Cc1ccc(S(=O)(=O)N(C)C[C@@H]2Oc3ncc(-c4cc5ccccc5o4)cc3C(=O)N([C@H](C)CO)C[C@@H]2C)cc1  43%
13. C[C@H](CO)N1C[C@H](C)[C@H](CN(C)S(=O)(=O)c2cccc(F)c2)Oc2ncc(/C=C/c3ccccc3)cc2C1=O  46.4%
14. C[C@@H]1CCCCO[C@H](CN(C)S(=O)(=O)c2ccc(F)cc2)[C@H](C)CN([C@@H](C)CO)C(=O)c2cc(NS(=O)(=O)c3ccccc3)ccc2O1  47.8%
15. C[C@@H]1CN([C@H](C)CO)C(=O)Cc2cc(NC(=O)c3ccncc3)ccc2O[C@H]1CN(C)Cc1ccc(-c2ccccc2)cc1  48.9%
16. O=C(CN1CCOCC1)N1CCCCN2[C@H](CO)[C@H](c3ccc(-c4ccccc4)cc3)[C@@H]2C1  49.3%
17. N#C[C@H]1[C@@H](c2ccc(C3=CCCCC3)cc2)[C@@H](CO)N1C(=O)NC1CCCCC1  59.4%
18. C[C@@H]1CN([C@H](C)CO)S(=O)(=O)c2ccc(C#CC3CCCC3)cc2O[C@@H]1CN(C)Cc1cccnc1  60.2%
19. C[C@@H]1CN([C@@H](C)CO)C(=O)c2cc(C#Cc3ccccc3)cnc2O[C@H]1CN(C)C(=O)c1ccccn1  62.8%
20. CN1c2ccc(-c3ccccc3)cc2[C@@H]2[C@@H](CCN2C(=O)c2ccncc2)[C@@H]1CO  64.5%
21. C[C@H]1CN([C@@H](C)CO)S(=O)(=O)c2ccc(C3=CCCC3)cc2O[C@@H]1CN(C)Cc1ccccc1  68%
22. CCCC#Cc1ccc([C@@H]2[C@@H](C#N)N(C(=O)C3CCCC3)[C@@H]2CO)cc1  73.2%
23. C[C@@H]1CN([C@H](C)CO)S(=O)(=O)c2ccc(C3=CCCC3)cc2O[C@H]1CN(C)Cc1ccccc1F  73.8%
24. C[C@@H]1CN([C@@H](C)CO)S(=O)(=O)c2ccc(C#Cc3ccc(F)cc3)cc2O[C@H]1CN(C)C(=O)NC1CCCC1  81.2%
25. C[C@H](CO)N1C[C@H](C)[C@H](CN(C)Cc2cccnc2)Oc2cc(C#CC3CCCC3)ccc2S1(=O)=O  82.9%
26. N#Cc1cccc(-c2ccc([C@H]3[C@H](CO)N4CCCCN(C(=O)Nc5cccc(F)c5)C[C@@H]34)cc2)c1  87.9%
27. OC[C@@H]1[C@H](c2ccc(C#Cc3ccccc3)cc2)[C@@H]2CN(Cc3cncnc3)CCCCN12  90.4%
28. COc1ccccc1-c1ccc2c(c1)O[C@H](CN(C)S(=O)(=O)c1ccc(C)cc1)[C@@H](C)CN([C@H](C)CO)S2(=O)=O  91.3%
29. C[C@H](CO)N1C[C@H](C)[C@@H](CN(C)S(=O)(=O)c2cccc(F)c2)OCc2ccccc2-c2c(n(C)c3ccccc23)C1=O  91.4%
30. CC(C)(C)[S@@](=O)N1Cc2cc(C(=O)NCc3ccc4c(c3)OCO4)nc(-c3cccc(-c4ccccc4)c3)c2[C@H]1CCO  91.6%
31. C[C@H](CO)N1C[C@H](C)[C@@H](CN(C)Cc2ccncc2)Oc2cc(Br)ccc2S1(=O)=O  92.7%
32. C[C@H](CO)N1C[C@H](C)[C@@H](CN(C)S(=O)(=O)c2ccccc2)Oc2ncc(C#Cc3ccccc3F)cc2C1=O  93%
33. C[C@H]1CN([C@@H](C)CO)S(=O)(=O)c2ccc(C#CCN(C)C)cc2O[C@@H]1CN(C)Cc1ccc(F)cc1  93.3%
34. Cc1ccccc1-c1ccc([C@H]2[C@H]3CN(S(=O)(=O)c4ccc(F)cc4)CCCCN3[C@H]2CO)cc1  93.8%

With `CC(C)NC(=O)N1[C@H](C#N)[C@H](c2ccc(C#CC3CCCCC3)cc2)[C@H]1CO` the inhibition was 117% (active).
With `COCC(=O)N(C)C[C@@H]1Oc2ncc(C#Cc3ccccc3OC)cc2C(=O)N([C@@H](C)CO)C[C@H]1C` the inhibition was 99.4% (active).
In the case of `C[C@@H]1CN([C@@H](C)CO)S(=O)(=O)c2ccc(C#Cc3ccccc3)cc2O[C@@H]1CN(C)C(=O)Nc1ccccc1`, the inhibition was 99.8% (active).
With `C[C@@H]1CN([C@@H](C)CO)S(=O)(=O)c2ccc(/C=C/c3ccccc3)cc2O[C@H]1CN(C)Cc1ccccc1` the inhibition was 106% (active).
With `C[C@H]1CN([C@@H](C)CO)S(=O)(=O)c2ccc(C3=CCCCC3)cc2O[C@@H]1CN(C)Cc1ccccc1` the inhibition was 109% (active).
With `CC(C)C#Cc1ccc2c(c1)O[C@H](CN(C)Cc1ccccc1)[C@H](C)CN([C@@H](C)CO)S2(=O)=O` the inhibition was 105% (active).
